From ChEMBL document CHEMBL4406881, “Design, synthesis and biological evaluation of benzoylacrylic acid shikonin ester derivatives as irreversible dual inhibitors of tubulin and EGFR” (Bioorg Med Chem, 2019)
Active and inactive are the calls of the source. The calls are words filed in the database; no cut-off is given here.

Assays:
[1] = system: A549; test: Cell cycle arrest in human A549 cells assessed as accumulation at G1 phase at 8 uM after 12 hrs by RNAse A/ PI staining based flow cytometric analysis (reference value: 67.69%); type: functional
Outline: (§1)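 A549 cells at 5.0×10^4 per well were grown 12 h at 37 °C. Treatment was 0, 2, 4 or 8 µM for 24 h, or 8 µM for 0, 12, 24 or 36 h. Cells were fixed in 70% ethanol at −20 °C for at least 12 h, then stained in PBS with 0.1 mg/mL RNase A and 5 µg/mL PI. At least 10,000 events per sample were collected by flow cytometry to give G0/G1, S and G2/M percentages.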

[2] = system: A549; test: Induction of apoptosis in human A549 cells assessed as viable cells at 2 uM after 24 hrs by Annexin-V/PI staining based flow cytometry analysis (reference value: 91.4%); type: functional; details: A549, 24 h, read-out: Activity
Outline: (§2)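 A549 cells seeded overnight at 37 °C, 5% CO2, then exposed to 0, 2, 4, 8 or 12 µM for 24 h (dose series) or 8 µM for 0, 12, 24, 36 h (time series). Harvested, PBS-washed, stained with Annexin V-FITC and PI in binding buffer 15 min at room temperature in the dark, analysed by flow cytometry; three independent experiments.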

[3] = system: A549; test: Induction of apoptosis in human A549 cells assessed as early apoptotic cells at 8 uM after 24 hrs by Annexin-V/PI staining based flow cytometry analysis (reference value: 2.02%); type: functional
[4] = system: A549; test: Cell cycle arrest in human A549 cells assessed as accumulation at S phase at 8 uM after 12 hrs by RNAse A/ PI staining based flow cytometric analysis (reference value: 19.66%); type: functional; outline: as §1
[5] = system: A549; test: Antitumour activity in ip dosed Balb/c mouse xenografted with human A549 cells assessed as increase in mouse survival at 2 to 4 mg/kg, ip administered once every two days for 32 days; type: functional, organism-based
[6] = Cytotoxicity against human LO2 cells assessed as reduction in cell viability after 24 hrs by MTT assay; type: cell-based, L02
Outline: (§3)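 MTT colorimetric assay. Cells in log phase in medium with 10% FBS were seeded at 10⁴ cells/well and left overnight at 37 °C, 5% CO₂ to reattach. Compounds were added at 0.1, 1, 10 and 100 μM in 10% FBS for 24 h. IC50 reported as mean ± SD of three independent experiments.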

[7] = system: A549; test: Induction of apoptosis in human A549 cells assessed as increase in Bax expression at 2 to 8 uM after 24 hrs by Western blot analysis; type: functional, cell-based
Outline: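 Western blot of A549 cells treated for 24 h. Lysates in RIPA buffer were run on SDS-PAGE and transferred to PVDF. Primary antibody at 1:1000 overnight at 4 °C, secondary antibody at 1:3000-1:5000 for 1 h, ECL detection. Densitometry was normalised to GAPDH; mean ± S.E.M. from three independent experiments.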

[8] = system: A549; test: Cell cycle arrest in human A549 cells assessed as downregulation of CDK2 expression at 2 to 8 uM by immunoblot analysis; type: functional, cell-based
Outline: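 A549 lysates in RIPA buffer with protease inhibitors were run on SDS-PAGE and blotted to PVDF. Membranes were probed overnight at 4 °C with primary antibody at 1:1000, then secondary antibody at 1:3000-1:5000 for 1 h, and detected by ECL. Band intensity was normalised to GAPDH. Results are mean ± S.E.M. from three independent experiments.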

[9] = system: A549; test: Induction of apoptosis in human A549 cells assessed as necrotic cells after at 8 uM 36 hrs by Annexin-V/PI staining based flow cytometry analysis (reference value: 2.98%); type: functional; outline: as §2
[10] = system: A549; test: Induction of apoptosis in human A549 cells assessed as low mitochondrial membrane potential at 12 uM after 12 hrs by JC-1 staining-based flow cytometric analysis (reference value: 6.3%); type: functional
[11] = target: T1, Epidermal growth factor receptor (Homo sapiens, UniProt P00533); test: Inhibition of EGFR signalling in human A549 cells assessed as reduction in EGFR phosphorylation after 24 hrs by Western blot analysis; type: cell-based
T1 sequence (P00533 whole entry): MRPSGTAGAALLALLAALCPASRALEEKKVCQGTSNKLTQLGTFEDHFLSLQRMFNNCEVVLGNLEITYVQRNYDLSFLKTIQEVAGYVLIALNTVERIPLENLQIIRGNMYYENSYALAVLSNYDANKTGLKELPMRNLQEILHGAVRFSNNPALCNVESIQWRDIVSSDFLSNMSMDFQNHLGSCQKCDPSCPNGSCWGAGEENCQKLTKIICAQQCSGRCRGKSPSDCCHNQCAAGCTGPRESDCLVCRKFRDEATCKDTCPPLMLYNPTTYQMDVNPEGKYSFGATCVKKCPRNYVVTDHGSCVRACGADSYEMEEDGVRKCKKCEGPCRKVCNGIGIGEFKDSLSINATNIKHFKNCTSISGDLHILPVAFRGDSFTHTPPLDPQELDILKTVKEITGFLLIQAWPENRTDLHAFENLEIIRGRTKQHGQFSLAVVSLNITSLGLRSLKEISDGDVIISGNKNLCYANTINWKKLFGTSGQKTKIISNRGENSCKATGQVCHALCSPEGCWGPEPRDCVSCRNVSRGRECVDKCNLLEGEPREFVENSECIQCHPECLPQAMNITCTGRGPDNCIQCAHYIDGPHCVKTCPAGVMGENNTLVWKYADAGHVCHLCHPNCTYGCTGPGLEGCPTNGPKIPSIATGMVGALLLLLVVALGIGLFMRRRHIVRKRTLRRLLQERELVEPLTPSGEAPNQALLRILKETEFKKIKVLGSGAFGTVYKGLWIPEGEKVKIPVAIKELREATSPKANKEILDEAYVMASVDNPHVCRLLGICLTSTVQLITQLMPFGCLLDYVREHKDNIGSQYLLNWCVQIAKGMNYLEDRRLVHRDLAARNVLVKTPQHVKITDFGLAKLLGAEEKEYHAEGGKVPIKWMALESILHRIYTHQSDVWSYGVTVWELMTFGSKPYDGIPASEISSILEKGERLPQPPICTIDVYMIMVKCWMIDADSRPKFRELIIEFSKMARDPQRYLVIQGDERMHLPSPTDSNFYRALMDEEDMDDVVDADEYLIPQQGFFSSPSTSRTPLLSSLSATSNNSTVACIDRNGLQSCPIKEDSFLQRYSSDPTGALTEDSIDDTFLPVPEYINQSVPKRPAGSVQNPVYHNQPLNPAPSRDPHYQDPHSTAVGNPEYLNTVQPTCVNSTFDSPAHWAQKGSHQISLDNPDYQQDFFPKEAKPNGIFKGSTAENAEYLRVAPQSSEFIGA
Outline: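 A549 cells in 6-well plates were lysed in RIPA buffer with protease inhibitors on ice for 30 min and cleared at 4 °C. Protein was quantified by BCA, run on SDS-PAGE and transferred to PVDF. Membranes were blocked with milk, probed with primary antibody (1:1000) overnight at 4 °C, then secondary antibody (1:3000-1:5000) 1 h at RT. Detection by ECL; band densitometry normalised to GAPDH (β-actin also used). Three independent experiments.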

[12] = system: A549; test: Induction of apoptosis in human A549 cells assessed as viable cells at 12 uM after 24 hrs by Annexin-V/PI staining based flow cytometry analysis (reference value: 91.4%); type: functional; details: A549, 24 h, read-out: Activity; outline: as §2
[13] = system: A549; test: Induction of apoptosis in human A549 cells assessed as late apoptotic cells at 12 uM after 24 hrs by Annexin-V/PI staining based flow cytometry analysis (reference value: 5.69%); type: functional
[14] = system: A549; test: Induction of apoptosis in human A549 cells assessed as necrotic cells after at 4 uM 24 hrs by Annexin-V/PI staining based flow cytometry analysis (reference value: 1.81%); type: functional; outline: as §2
[15] = system: HeLa; test: Antiproliferative activity against human HeLa cells assessed as reduction in cell viability after 24 hrs by MTT assay; type: functional, cell-based; outline: as §3
[16] = target: Tubulin (Homo sapiens) (UniProt P68371+Q9H4B7+P0DPH7+P68366+Q13509+Q71U36+P04350+Q3ZCM7+P07437+P68363+Q9BQE3+Q6PEY2+Q13885+Q9BVA1+Q9BUF5); test: Inhibition of microtubule polymerization in human A549 cells assessed as polymerized tubulin expression at 8 uM after 24 hrs by immuno blot analysis (reference value: 0.85); type: cell-based
Outline: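 Cells were lysed in hypotonic buffer 5 min at 37 °C and centrifuged 10000 rpm, 10 min, 25 °C. Soluble (supernatant) and polymerised (pellet) tubulin fractions were resolved by SDS-PAGE in equal amounts and immunoblotted for β-tubulin.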

[17] = system: A549; test: Cell cycle arrest in human A549 cells assessed as accumulation at G2/M phase at 2 uM after 24 hrs by RNAse A/ PI staining based flow cytometric analysis (reference value: 9.47%); type: functional; outline: as §1
[18] = system: A549; test: Induction of apoptosis in human A549 cells assessed as viable cells at 8 uM after 12 hrs by Annexin-V/PI staining based flow cytometry analysis (reference value: 88.4%); type: functional; details: A549, 12 h, read-out: Activity; outline: as §2
[19] = system: A549; test: Induction of apoptosis in human A549 cells assessed as late apoptotic cells at 8 uM after 36 hrs by Annexin-V/PI staining based flow cytometry analysis (reference value: 6.55%); type: functional; outline: as §2
[20] = system: A549; test: Cell cycle arrest in human A549 cells assessed as accumulation at G2/M phase at 8 uM after 24 hrs by RNAse A/ PI staining based flow cytometric analysis (reference value: 12.65%); type: functional; outline: as §1
[21] = system: A549; test: Induction of apoptosis in human A549 cells assessed as viable cells at 8 uM after 24 hrs by Annexin-V/PI staining based flow cytometry analysis (reference value: 91.4%); type: functional; details: A549, 24 h, read-out: Activity; outline: as §2
[22] = target: T1, Epidermal growth factor receptor; test: Inhibition of C-terminal His-tagged N-terminal GST-tagged human EGFR (668 to 1210 residues) expressed in baculovirus infected Sf9 cells after 30 mins in presence of gamma-[32p-ATP] binding assay

For `CC(C)=CC[C@@H](OC(=O)/C=C\C(=O)c1ccc(F)cc1)C1=CC(=O)c2c(O)ccc(O)c2C1=O`, the Activity [1] was 55.88%, the viability at 2 µM [2] was 83.7% and the Activity [3] was 31.7%. For the same compound, the Activity [4] was 24.72%, the Activity [5] was “Active” and the CC50 at 24 h [6] was 89.2 µM. For the same compound, the Activity [7] was “Active”, the Activity [8] was “Active” and the Activity [9] was 3%. For the same compound, the Activity [10] was 58.7%, the inhibition [11] was “Dose-dependent effect” and the viability at 12 µM [12] was 15.1%. For the same compound, the Activity [13] was 38.1%, the Activity [14] was 0.175% and the IC50 [15] was 7.93 µM. The fold change (FC) [16] was 0.69, the Activity [17] was 15.4% and the viability at 8 µM [18] was 79%. It also gave an Activity [19] of 41%, an Activity [20] of 33.75% and a viability at 8 µM [21] of 30.6%. It also gave an IC50 [22] of 0.0227 µM.
